Test results as given in ChEMBL document CHEMBL1124688, “9,11-Epoxy-9-homo-14-thiaprost-5-enoic acid derivatives: potent thromboxane A2 antagonists” (J Med Chem, 1989).
Where “and” joins values, the source holds several entries; their conditions need not be identical. Identical values can stand only once. One block for each molecule: values may come before it.

Experiments:
Homo sapiens [1] = organism: Homo sapiens; test: (§1) Percentage stimulation on the synthesis of PGE-2 at a dose of 10 uM; assay type: functional
Outline: (§2)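 Arachidonic acid metabolism was measured in a lysed platelet preparation. Thromboxane synthesis (as TxB2) and PGE2 production were determined at each listed test concentration.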

Homo sapiens [2] = organism: Homo sapiens; test: (§3) Percentage stimulation on the synthesis of PGE-2 was at a dose of 100 uM; assay type: functional; outline: as §2
Homo sapiens [3] = organism: Homo sapiens; test: Percentage stimulation on the synthesis of PGE-2 was at a dose of 1000 uM; assay type: functional; outline: as §2
[4] = tested on: thromboxane-A synthase (Homo sapiens); test: Percent inhibition on the synthesis of thromboxane B2 at a dose of 10 uM
[5] = tested on: thromboxane-A synthase (Homo sapiens); test: Percent inhibition on the synthesis of thromboxane B2 at a dose of 100 uM
[6] = tested on: thromboxane-A synthase (Homo sapiens); test: Percent inhibition on the synthesis of thromboxane B2 at a dose of 1000 uM
Rattus norvegicus [7] = organism: Rattus norvegicus; test: Concentration required to elicit 50% of the maximal contraction of rat stomach strip; assay type: functional
Outline: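 Rat stomach strip contraction was measured as the concentration giving 50% of the maximal contraction produced by 3×10^-7 M serotonin.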

Cavia porcellus [8] = organism: Cavia porcellus; test: Duration of action of compound for Inhibition of arachidonic acid-induced response in guinea pigs; assay type: functional
Cavia porcellus [9] = test: Change in mean arterial blood pressure in guinea pigs by 1 mg/kg of intravenously administered compound; assay type: functional, Artery; details: route intravenous
Outline: (§4)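 Anesthetized guinea pigs were challenged with arachidonic acid, and lung mechanics (lung resistance, dynamic compliance) and mean arterial blood pressure were recorded. Compounds were given as a 1.0 mg/kg rapid iv infusion, with n = 5 versus vehicle. Inhibition above 100% denotes reversal of the blood-pressure response.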

Cavia porcellus [10] = organism: Cavia porcellus; test: In vitro evaluation for antagonist activity against the contraction-induced by 9,11-azo-PGH2 (0.1 ug/mL); assay type: functional; details: read-out: I50
Outline: (§5)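 Guinea pig trachea spirals were contracted by either 9,11-azo-PGH2 (a stable PGH2/TxA2 mimetic) or histamine, and compounds were tested for blockade of these contractions.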

Cavia porcellus [11] = organism: Cavia porcellus; test: In vitro evaluation for antagonist activity against the contraction-induced by histamine (1 ug/mL); assay type: functional; details: read-out: I50; outline: as §5
[12] = molecular target: Thromboxane A2 receptor (Homo sapiens) (UniProt P21731); test: Compound was evaluated for inhibition of specific binding of HSQ (5,6-di-3H-SQ 29,548) in washed platelets
Cavia porcellus [13] = test: Change in mean arterial blood pressure(MABP) in guinea pigs by 1 mg/kg of intravenously administered compound; assay type: functional, Artery; details: route intravenous; outline: as §4
Cavia porcellus [14] = test: Inhibition of arachidonic acid-induced response in guinea pigs by 1 mg/kg of intravenously administered compound; assay type: functional; design: scale not given: the % may be the effect or the level left; details: route intravenous; outline: as §4
Cavia porcellus [15] = organism: Cavia porcellus; test: Duration of action of compound for inhibition of arachidonic acid-induced response in guinea pigs; assay type: functional
Homo sapiens [16] = organism: Homo sapiens; test: Percent inhibition on the synthesis of thromboxane B2 at a dose of 100 uM; assay type: functional; outline: as §2
Homo sapiens [17] = organism: Homo sapiens; test: Percent inhibition on the synthesis of thromboxane B2 at a dose of 333 uM; assay type: functional; outline: as §2
Homo sapiens [18] = organism: Homo sapiens; test: as §1; assay type: functional; outline: as §2; remark: listed apart in the source
Homo sapiens [19] = organism: Homo sapiens; test: Percentage stimulation on the synthesis of PGE-2 at a dose of 100 uM; assay type: functional; outline: as §2
Homo sapiens [20] = organism: Homo sapiens; test: Percentage stimulation on the synthesis of PGE-2 at a dose of 1000 uM; assay type: functional; outline: as §2
Homo sapiens [21] = organism: Homo sapiens; test: Percentage stimulation on the synthesis of PGE-2 at a dose of 33 uM; assay type: functional; outline: as §2
Homo sapiens [22] = organism: Homo sapiens; test: In vitro evaluation for arachidonic acid induced platelet aggregation of human platelet-rich plasma; assay type: functional; details: read-out: I50
Outline: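 Human platelet-rich plasma was aggregated with arachidonic acid (800 μM). An ADP (20 μM)-induced aggregation run served as a counter-screen.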

Rattus norvegicus [23] = organism: Rattus norvegicus; test: maximal contraction of rat stomach strip by 3 x 10e -7M serotonin; assay type: functional
Thromboxane A2 receptor [24] = molecular target: T1, Thromboxane A2 receptor (Homo sapiens, UniProt P21731); test: Inhibition of specific binding of HSQ(5,6-di-3H-SQ 29,548) in washed platelets; design: species or system Cavia porcellus
T1 sequence (P21731 whole entry): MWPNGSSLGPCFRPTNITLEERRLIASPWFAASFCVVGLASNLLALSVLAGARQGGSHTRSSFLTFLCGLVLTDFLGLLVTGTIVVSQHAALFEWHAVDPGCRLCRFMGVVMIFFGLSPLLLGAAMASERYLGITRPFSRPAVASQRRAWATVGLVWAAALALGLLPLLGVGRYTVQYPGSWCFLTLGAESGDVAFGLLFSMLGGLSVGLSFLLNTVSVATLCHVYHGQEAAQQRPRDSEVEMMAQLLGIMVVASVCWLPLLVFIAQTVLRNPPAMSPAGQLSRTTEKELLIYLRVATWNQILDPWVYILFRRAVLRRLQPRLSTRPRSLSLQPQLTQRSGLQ

Homo sapiens [25] = organism: Homo sapiens; test: Percent inhibition on the synthesis of thromboxane B2 at a dose of 1000 uM; assay type: functional; outline: as §2
Homo sapiens [26] = organism: Homo sapiens; test: Percentage stimulation on the synthesis of PGE-2 at a dose of 333 uM; assay type: functional; outline: as §2
Thromboxane A2 receptor [27] = molecular target: T1, Thromboxane A2 receptor; test: Compound was evaluated for inhibition of specific binding of HSQ (5,6-di-3H-SQ 29,548) in washed platelets; design: species or system Cavia porcellus
Homo sapiens [28] = organism: Homo sapiens; test: Percent inhibition on the synthesis of thromboxane B2 at a dose of 1.0 uM; assay type: functional; outline: as §2
Homo sapiens [29] = organism: Homo sapiens; test: Percent inhibition on the synthesis of thromboxane B2 at a dose of 10 uM; assay type: functional; outline: as §2
Homo sapiens [30] = organism: Homo sapiens; test: Percent inhibition on the synthesis of thromboxane B2 at a dose of 3.1 uM; assay type: functional; outline: as §2
Homo sapiens [31] = organism: Homo sapiens; test: Percent inhibition on the synthesis of thromboxane B2 at a dose of 31 uM.; assay type: functional; outline: as §2
Homo sapiens [32] = organism: Homo sapiens; test: Percentage stimulation on the synthesis of PGE-2 at a dose of 1.0 uM; assay type: functional; outline: as §2
Homo sapiens [33] = organism: Homo sapiens; test: Percentage stimulation on the synthesis of PGE-2 was at a dose of 10 uM; assay type: functional; outline: as §2
Homo sapiens [34] = organism: Homo sapiens; test: as §3; assay type: functional; outline: as §2; remark: listed apart in the source
Homo sapiens [35] = organism: Homo sapiens; test: Percentage stimulation on the synthesis of PGE-2 was at a dose of 3.1 uM; assay type: functional; outline: as §2
Homo sapiens [36] = organism: Homo sapiens; test: Percentage stimulation on the synthesis of PGE-2 was at a dose of 31 uM; assay type: functional; outline: as §2
Cavia porcellus [37] = test: Change in mean arterial blood pressure(MABP) in guinea pigs by 1 mg/kg of intravenously administered compound; activity MABP; assay type: functional, Artery; details: route intravenous; outline: as §4

inhibition [4]: 33%
inhibition [5]: 45%
inhibition [6]: 75%
SMILES: CCCCCCSC[C@H]1C2CC[C@@H](O2)[C@H]1C/C=C\CCCC(=O)O (single isomer, unassigned; (+))
Stimulation (Homo sapiens [1]): 27%
Stimulation (Homo sapiens [2]): 44%
Stimulation (Homo sapiens [3]): -51%

IC50 (Cavia porcellus [10]): 400 nM
IC50 (Cavia porcellus [11]): > 100000 nM
SMILES: CCC/C=C/CSCC1C2CCC(O2)C1CC=CCCCC(=O)O (stereo unspecified)
Duration (Cavia porcellus [8]): <60 min
Activity MABP (Cavia porcellus [9]): 76% and 192%
A50 (Rattus norvegicus [7]): 26 µM
Kd [12]: 3.1 nM

IC50 (Cavia porcellus [10]): 3800 nM
IC50 (Cavia porcellus [11]): > 100000 nM
IC50 (Homo sapiens [22]): 500 nM
Kd (Thromboxane A2 receptor [24]): 76 nM
SMILES: C=CCSCC1C2CCC(O2)C1C/C=C\CCCC(=O)O (stereo unspecified)
Agonist activity (Cavia porcellus [13]; 1 mg/kg): 115% and 165%
Activity (Cavia porcellus [14]): 273% and 98%
Duration (Cavia porcellus [15]): >60 min
Inhibition (Homo sapiens [16]): 22.1%
Inhibition (Homo sapiens [17]): 51.8%
Stimulation (Homo sapiens [18]): 220%
Stimulation (Homo sapiens [19]): 860%
Stimulation (Homo sapiens [20]): 1820%
Stimulation (Homo sapiens [21]): 380%
Contraction (Rattus norvegicus [23]): 26%
Inhibition (Homo sapiens [25]): 61.5%
Stimulation (Homo sapiens [26]): 1650%

IC50 (Cavia porcellus [10]): 1600 nM
IC50 (Cavia porcellus [11]): > 100000 nM
SMILES: CCC/C=C(\C)CSCC1C2CCC(O2)C1CC=CCCCC(=O)O (stereo unspecified)
A50 (Rattus norvegicus [7]): 46 µM

IC50 (Homo sapiens [22]): 200 nM
Kd (Thromboxane A2 receptor [24]): 49 nM
SMILES: C=CCCSCC1C2CCC(O2)C1C/C=C\CCCC(=O)O (stereo unspecified)
A50 (Rattus norvegicus [7]): 32 µM

IC50 (Homo sapiens [22]): 700 nM
Kd (Thromboxane A2 receptor [24]): 97 nM
SMILES: CCCSCC1C2CCC(O2)C1C/C=C\CCCC(=O)O (stereo unspecified)
Agonist activity (Cavia porcellus [13]): 50%
Activity (Cavia porcellus [37]): 50%
Activity (Cavia porcellus [14]): 131% and 97%

Second part, the molecule before the results:

SMILES: O=C(O)CCCC=CCC1C2CCC(O2)C1CSC/C=C/c1ccccc1 (stereo unspecified)
A50 (Rattus norvegicus [7]): 0.7 µM

SMILES: CCCCCCS(=O)(=O)CC1C2CCC(O2)C1C/C=C\CCCC(=O)O (stereo unspecified)
A50 (Rattus norvegicus [7]): 8 µM

SMILES: O=C(O)CCC/C=C\CC1C2CCC(O2)C1CSCCc1ccccc1 (stereo unspecified)
A50 (Rattus norvegicus [7]): 23 µM

SMILES: CCCCCCSC[C@H]1C2CC[C@@H](O2)[C@H]1C/C=C\CCCC(=O)O (single isomer, unassigned; (-))
Duration (Cavia porcellus [8]): <60 min
Activity MABP (Cavia porcellus [9]): 107% and 153%
IC50 (Cavia porcellus [10]): 500 nM
IC50 (Cavia porcellus [11]): > 100000 nM
Kd (Thromboxane A2 receptor [27]): 1.6 nM
Inhibition (Homo sapiens [28]): 7%
Inhibition (Homo sapiens [29]): 17%
Inhibition (Homo sapiens [16]): 69%
Inhibition (Homo sapiens [30]): 3%
Inhibition (Homo sapiens [31]): 29%
Stimulation (Homo sapiens [32]): 174%
Stimulation (Homo sapiens [33]): 230%
Stimulation (Homo sapiens [34]): 556%
Stimulation (Homo sapiens [35]): 137%
Stimulation (Homo sapiens [36]): 404%
IC50 (Homo sapiens [22]): 1000 nM
A50 (Rattus norvegicus [7]): 25 µM

SMILES: O=C(O)CCC/C=C\CC1C2CCC(O2)C1CSCCOc1ccccc1 (stereo unspecified)
A50 (Rattus norvegicus [7]): 0.1 µM

SMILES: CCCCCC(C)SCC1C2CCC(O2)C1C/C=C\CCCC(=O)O (stereo unspecified)
Duration (Cavia porcellus [15]): 0 min
